# Laboratory results taken from PubChem BioAssay AID504383 (The Scripps Research Institute Molecular Screening Center, 2011).
# The campaign covered roughly 2,500 compounds. About 1,200 (48%) were called active. So high a share suggests a set chosen from earlier hits. This is one part of the list. Values without a mark were called inactive.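 Rule for the calls: active = mean activation above the low control average plus 3 SD, as set in the primary screen (cut at about 12% in these data); inactive = the rest.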
# Target: Troponin I, cardiac muscle (Homo sapiens) + Troponin T, cardiac muscle (Homo sapiens) + Troponin C, slow skeletal and cardiac muscles (Homo sapiens) (UniProt P19429+P45379+P63316)
# Test: cardiac RTF calcium sensitivity activators, confirmation, biochemical, IANBD-TnC fluorescence, triplicate (AID 504383);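 note: 0% = DMSO at 0.472 mM calcium and 100% = DMSO at 2.9 mM calcium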
# Details: IANBD-labeled cardiac RTF, Ca2+ sensitivity fluorescence; at 7.2 µM; hits give high values; scaled from EC20 to saturating calcium; tested at EC20 calcium, 0.472 mM
# Summary of the method: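 Assay system: labelled regulated thin filament protein complex; schedule: 15 min compound incubation with filaments at 25 °C; benchmarks: low control EC20 calcium, high control EC100 calcium; reagent: Ca2+ 0.472 mM, EC20 level; doses: one dose, 7.2 µM nominal; evaluation: fluorescence gain scaled between EC20 and EC100 calcium controls; signal: filament fluorescence intensity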
row,Compound,activation
1,CCn1nc(-c2ccccc2)c2nc3ccccc3nc21,26.2% (active)
2,C[C@H]1CCC(=O)N([C@H](CSc2ccc(Br)cc2)Cc2ccccc2)CC1,6.56%
3,CCC1(CC)C(=O)Nc2ccccc21,5.14%
4,CCN(CC)c1nc2ccccc2nc1C(C#N)C(=O)NCCc1ccccc1 (stereo not drawn),532% (active)
5,CCOc1ccc(C2OC34CCCCC3C(C#N)(C#N)C2(C#N)C(=N)O4)cc1OC (stereo not drawn),7.44%
6,Cc1occc1C(=O)N=Nc1c(O)n(C)c2ccccc12,15.2% (active)
7,Cc1ccc(SCC(=O)c2sc(-c3ccccc3)nc2C)cc1,35.4% (active)
8,CN(C)C(CNC(=O)CSc1nc2ccccc2c(=O)n1Cc1ccco1)c1ccccc1 (stereo not drawn),12.1% (active)
9,COC(=O)N1CCN(S(=O)(=O)c2ccc(F)cc2)CC1,8.33%
10,CCOC(=O)c1ccc(-c2c(-c3ccc4c(c3)OCO4)noc2C)cc1F,12% (active)
11,COc1ccc(Cl)cc1-c1nc(SCC(=O)NC(C)C)n[nH]1,8.01%
12,CN1CCCN(Cc2cccc3ccccc23)CC1,9.8%
13,CN1C(=O)/C(=C/C=C2\SCCN2C)OC1=S,31.5% (active)
14,CN1CCS/C1=C/C=C1/SC(=S)N(Cc2ccccc2)C1=O,2.39%
15,CC1CCCCN1C(=O)Cn1nnc(-c2cccnc2)n1 (stereo not drawn),5.92%
16,CCN1CC=C2C(C#N)=C(N)C(C#N)(C#N)C(CCc3ccccc3)C2C1 (stereo not drawn),11.4%
17,Cc1ccc(NC(=O)CO/N=C/c2ccc(N(C)C)cc2)cc1,6.41%
18,CCOC(=O)CC1=NS(=O)(=O)c2ccccc2N1,9.51%
19,CCC(=O)N(C)CCc1cc2c(c(OC)c1/C=N/NC(=O)c1ccc(Br)cc1)OCO2,8.22%
20,COc1cccc(C2C(C#N)=C(N)Oc3cc(C)oc(=O)c32)c1OC (stereo not drawn),23% (active)
21,CCOCCCn1c(=NC(=O)c2cccs2)c(C#N)cc2c(=O)n3cccc(C)c3nc21,19% (active)
22,O=C(NCC1CCCO1)c1cccc2c1C(=O)c1ccc(N3CCC(Cc4ccccc4)CC3)cc1S2(=O)=O (stereo not drawn),4.73%

row,Compound,activation
1,CCCNC(=S)N1CCC(NC(=O)C23CC4CC(CC(C4)C2)C3)CC1,8.77%
2,Cn1nc([N+](=O)[O-])c(C(C#N)c2ccccn2)c(Cl)c1=O (stereo not drawn),8.7%
3,COc1ccc(CN2CNc3c(c(=O)n(C)c(=O)n3C)C2)cc1,14.9% (active)
4,O=C(NCC1CC1)c1cccc2c1C(=O)c1ccc(N3CCCC3)cc1S2(=O)=O,183% (active)
5,Cc1cc(C)n(-c2nc3ccccc3nc2Nc2ccc3[nH]c(=O)[nH]c3c2)n1,15.9% (active)
6,CCCCn1c(=O)[nH]c2nc3cc(N)ccc3nc2c1=O,0.26%
7,CCN(CC)CCCC(C)n1c2nc(=O)[nH]c(=O)c-2nc2cc(Cl)ccc21 (stereo not drawn),7.49%
8,Cc1ccc(C)c(C(=O)CCC(=O)NCc2ccc(Cl)cc2)c1,10.5%
9,CCN(CC)c1ccc2cc(-c3nc(-c4cc5ccccc5oc4=O)cs3)c(=O)oc2c1,12% (active)
10,O=S(=O)(c1ccc(F)cc1)N1CN(Cc2ccco2)c2nc3ccccc3nc21,19% (active)
11,CCCNC(=O)Cn1c(=O)/c(=C\c2ccc(-c3ccc([N+](=O)[O-])cc3)o2)s/c1=C\C(=O)C(C)(C)C,28.6% (active)
12,CCN1CC=C2C(C1)C(c1ccc(Cl)s1)C(C#N)=C(N)C2(C#N)C#N (stereo not drawn),19.5% (active)
13,CCOc1ccc(CN2CCN(C/C=C/c3ccc(OC)cc3)CC2CCO)cc1 (stereo not drawn),7.69%
14,CCOC(=O)Cc1csc(NC(=O)c2sc3nc4cc(C)ccc4cc3c2N)n1,71.2% (active)
15,COCCCNc1c2c3c(cccc3[nH]c1=O)C(=O)c1ccccc1-2,13.2% (active)
16,CC[N+](C)(C)c1cccc(O)c1,3.39%
17,O=C1CCC(=O)N1CC(O)COc1ccccc1 (stereo not drawn),255% (active)
18,CC(=O)Nc1ccc(Nc2c3c4c(cccc4n(C)c2=O)C(=O)c2ccccc2-3)cc1,26.1% (active)
19,Cc1nn(Cc2c(F)c(F)c(F)c(F)c2F)c(C)c1NC(=O)c1nn(C)c(C)c1Br,9.42%
20,COc1ccccc1-c1nnc(SCc2nc3ccccc3s2)n1C,29.9% (active)
21,Clc1ccccc1N=Nc1ccccn1,9.89%
22,COc1ncnc2c1NC1=C(S2)C(=NCCC(=O)O)CC(C)(C)C1,70.3% (active)

row,Compound,activation
1,CCC(=O)N/C(=N/c1nc(C)cc(C)n1)Nc1ccccc1,7.51%
2,CCN1CCc2c(sc(NC(=O)Nc3ccc(Cl)c(Cl)c3)c2C(N)=O)C1,-0.7%
3,O=C1CCC[C@@H]2Cc3nc4ccc(O)cc4cc3[C@@H]3CCN1[C@H]23,3.13%
4,Cn1c(/C(C#N)=C/c2ccc(-c3ccc(S(N)(=O)=O)cc3)o2)nc2ccccc21,9.43%
5,O=C(NC(=S)Nc1ccc2oc(=O)ccc2c1)c1ccco1,90.7% (active)
6,Cc1ccc(NC(=O)COC(=O)/C=C/c2c(C)nn(-c3ccc(F)cc3)c2Cl)cc1F,8%
7,Cc1ccc2c(C(=O)CN3CCC(C(N)=O)CC3)c(C)[nH]c2c1,16.3% (active)
8,O=[N+]([O-])c1ccc(N(c2ccccc2)c2ccccc2)cc1,14.5% (active)
9,CC(C)NC(=O)/C(C#N)=C/c1ccc(N(C)C)o1,7.34%
10,COc1cc(/C=C2\SC(=Nc3ccc(Cl)c(C(=O)O)c3)NC2=O)c(Br)c(Br)c1O,54% (active)
11,CCOC(=O)C(C)Sc1nnc(Cc2cc(=O)[nH]c(=O)[nH]2)n1-c1ccc(Cl)cc1 (stereo not drawn),10.2%
12,COc1ccccc1N=C1NC(=O)/C(=C/c2ccc(N(C)C)cc2)S1,10.9%
13,CN(C)C(CNC(=O)c1cccc(S(=O)(=O)N(C)C)c1)c1ccccc1 (stereo not drawn),14.9% (active)
14,COc1cc(OC)c(C2N(c3ccc(Cl)c(Cl)c3)C(=O)C3CCCN32)cc1OC (stereo not drawn),-2.98%
15,Cc1ccc2c(c1)[C@H]1[C@H](CO2)[C@H](c2ccccc2)[C@]2(C)C(=O)N(Cc3ccc(F)cc3)CC(=O)N12,4.21%
16,CCOc1ccccc1C=NNC(=O)CCCCC(=O)NN=Cc1ccccc1OCC,6.22%
17,O=C(Nc1ccc(N2CCN(C(=O)c3ccco3)CC2)cc1)c1ccc(F)cc1,14.9% (active)
18,COc1ccccc1N=Cc1c(C)c(C#N)c2[nH]c3ccccc3n2c1=O,1.91%
19,c1ccc(Nc2nc3ccccc3n3cnnc23)cc1,10.4%
20,CSCCC(NC(=O)c1ccccc1Cl)C(=O)N1CCC1 (stereo not drawn),3.34%
21,Cc1ccc(-c2csc(NC(=O)CSc3nc4ccccc4o3)n2)cc1,2.75%
22,COc1ccc2c(c1)c(/C=C/c1cc[n+](C)cc1)cn2C,4.1%

row,Compound,activation
1,CCN(CC)C(=O)C(=O)c1c(-c2ccccc2)[nH]c2ccccc12,20.5% (active)
2,COc1ccc(C2c3ccc(O)cc3Oc3ncn(Cc4ccccc4)c(=N)c32)cc1OC (stereo not drawn),2.66%
3,Cc1ccc(-c2ccc(OC(=O)c3ccc(=O)[nH]c3)c(C)c2)cc1,28.2% (active)
4,Cc1ccc(CNC(=O)c2cccc3c2C(=O)c2ccc(N4CCCCC4)cc2S3(=O)=O)cc1,6.7%
5,CCN(CC)c1ccc(/C=C2\SC(N)=NC2=O)cc1,108% (active)
6,CCNc1ccc2noc3c2c1C(=O)c1ccccc1-3,15.8% (active)
7,COCCN(C(=O)CN1CCCc2ccccc21)c1c(N)n(Cc2ccccc2)c(=O)[nH]c1=O,18.8% (active)
8,Cc1ccc(N=C2NC(=O)/C(=C/c3cccnc3)S2)cc1C,3.85%
9,CCOc1cc(/C=C2\N=C(SC(C)C(N)=O)N(c3ccc(OC(F)F)cc3)C2=O)ccc1O (stereo not drawn),32.1% (active)
10,COc1ccc(-c2cc(C(F)(F)F)c3c(N)c(C(=O)NCCSC)sc3n2)cc1,5.88%
11,COC(=O)c1sc(N2C(=O)C(O)=C(C(=O)c3ccc(C)o3)C2c2ccc(F)cc2)nc1C (stereo not drawn),35% (active)
12,Cc1ccc(S(=O)(=O)N2CC(C(=O)O)=CC[C@H]2c2ccc(Cl)cc2)cc1,4.74%
13,CCc1ccc(NC(=O)C2CCN(S(=O)(=O)c3ccc4[nH]c(=O)ccc4c3)CC2)cc1,12.1% (active)
14,O=C(c1ccc(Nc2cccc(C(F)(F)F)c2)nc1)N1CCCC1,168% (active)
15,O=C1CCN2C=Nc3cccc4ccc1c2c34,13.7% (active)
16,Cc1ccnc(NC(=O)c2ccc(Br)s2)c1,5.46%
17,CCOc1nc(OCC)c2[nH]c(C(=O)O)c(Br)c2n1,4.87%
18,Cc1ccc(S(=O)(=O)Nc2ccccc2N(C)S(=O)(=O)c2ccc(C)cc2)cc1,9.04%
19,CN(C)/C=C1\SC(=S)N(c2ccc(Br)cc2)C1=O,75.9% (active)
20,C=CCn1c(COc2cccc(C)c2)nnc1SCn1nnc2ccccc2c1=O,5.98%
21,CCC(C)n1ncn(-c2ccc(N3CCN(c4ccc(OCC5COC(Cn6cncn6)(c6ccc(Cl)cc6Cl)O5)cc4)CC3)cc2)c1=O (stereo not drawn),390% (active)
22,O=C(c1ccccn1)N(Cc1cccs1)C1(C(=O)NC2CCCCC2)CCCCC1,1.46%
